Broadly, the inhibition is the relative decrease from the control value, in per cent.

“And” between values parts separate entries of the source, which are not always exact repeats. Identical values can stand only once.

This assay deals with Methionine--tRNA ligase, mitochondrial (Homo sapiens) (UniProt Q96GW9). Put plainly: inhibitors of human mitochondrial MetRS, late-stage follow-up, selectivity assay for T. brucei MetRS inhibitor project, biochemical, radioactivity, round 1 (AID 743061).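 Further: 0% = DMSO with full reaction and 100% = DMSO wells lacking tRNA.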 Particulars: recombinant human mtMetRS, [3H]Met tRNA charging, at 1 µM, stronger effect = higher value. Summed up: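 System: human mitochondrial MetRS enzyme / Buffer or medium: pH 8.0 reaction buffer containing 2.5 mM ATP / Probe or stimulus: 240 nM [3H]methionine with bulk E. coli tRNA acceptor / Doses: 10 and 1 µM / Times: 15 min compound–enzyme preincubation, then 1 h reaction at room temperature / Detection: scintillation counts of TCA-precipitated charged tRNA on filters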
As for `O=C(Nc1ccc(F)c(Cl)c1)C1CC(=O)n2c(nc3ccccc32)N1` (stereo not given), the inhibition was -11.1% and -0.44%.
Under `O=C(CN1CCSC1=NCc1ccccc1)c1ccc(Cl)c(Cl)c1` stands -25.1%; under `O=C(Cn1cnc2ccccc21)Nc1cccc([N+](=O)[O-])c1`, -15.4%.
Under `CCO[C@H]1OC(C(=O)NCc2nc3ccccc3[nH]2)=C[C@@H](c2ccc(Br)cc2)[C@@H]1CCCO` stands -15%; under `O=C(NCc1nc2ccccc2[nH]1)C1=C[C@@H](c2ccccc2)C[C@@H](OCc2ccc(CO)cc2)O1`, -16.8%; under `CCN(CC)C(=O)C(=O)c1cn(CC(=O)Nc2cccc(C(F)(F)F)c2)c2ccccc12`, -0.41%.
For `O=C1CC(N(CCc2ccccc2)C(=S)Nc2ccccc2)C(=O)N1c1ccc(Br)cc1` (stereo not given) the value was -25.5%; for `CC(C)(C)[C@H]1C=C(C(=O)NCc2nc3ccccc3[nH]2)O[C@@H](OCc2ccc(CO)cc2)C1`, -20.5%.
`O=C1[C@@H]2Cc3c([nH]c4ccccc34)C(c3cccc([N+](=O)[O-])c3)N2C(=O)CN1CCCO` (stereo not given in full): the inhibition is -17.4%.
Under `O=C(NCCc1nc2ccccc2[nH]1)c1ccc(Cl)cc1` stands 5.42%; under `O=C(NNC(=O)c1ccc(-n2cncn2)c([N+](=O)[O-])c1)c1ccc(Cl)cc1`, -30.3%; under `C[C@H](O)[C@@H]1C(=O)N2CCc3c([nH]c4ccccc34)[C@@H]2C[C@@H]1N(C)Cc1ccc2c(c1)OCO2`, -17.7%.
With `CN1CC(=O)N2C(c3cccc([N+](=O)[O-])c3)c3[nH]c4ccccc4c3C[C@H]2C1=O` (stereo not given in full), the inhibition was -17.1%.
For the compound `CC(=O)c1cn(CC(=O)Nc2cccc(C(F)(F)F)c2)c2ccccc12`, the inhibition is -20.4%.
Under `O=C(NCCc1nc2ccccc2[nH]1)c1ccc(Cl)cc1Cl` stands 16.4%.
Take `Brc1cnc2nc(SCc3nc4ccccc4[nH]3)[nH]c2c1`: the inhibition is -21.5%.
Consider `CC(=O)c1c[nH]c(C(=O)NCc2cccc(C(F)(F)F)c2)c1`, for which the inhibition is -7.99%.
As for `O=C(Cn1cc(C(=O)C2CC2)c2ccccc21)Nc1cccc(C(F)(F)F)c1`, the inhibition was 0.73%.
Take `O=C(NCc1nc2ccccc2[nH]1)C1=C[C@H](c2ccc(Br)cc2)C[C@H](OCc2ccc(CO)cc2)O1`: the inhibition turned out to be 0.59%.
Under `CN(CC(=O)Nc1ccc(Cl)cc1)C(=O)c1ccc(-n2cncn2)c([N+](=O)[O-])c1` stands -36.7%; under `O=C(NCc1nc2ccccc2[nH]1)C1=C[C@H](C2CC2)C[C@H](OCc2ccc(CO)cc2)O1`, 7.99%; under `O=C(CC(=O)Nc1cccc(Cl)c1)NN=Cc1ccccc1`, -18.3%.
Under `O=C(CC=NOCc1ccc([N+](=O)[O-])cc1)Nc1ccc(Br)cc1` stands -22.4%; under `CCOC(=O)N1CCC(Nc2c(Nc3ccc(F)cc3)c(=O)c2=O)CC1`, -8.53%; under `COc1ccccc1NC(=O)Cn1cc(C(=O)C(=O)N2CCOCC2)c2ccccc21`, -9.04%.
For `O=C(N/C(=C\c1cccnc1)c1nc2ccccc2[nH]1)c1cccc(Br)c1` the value was -19.7%.
`O=C(NCc1nc2ccccc2[nH]1)C1=C[C@@H](c2ccc3c(c2)OCO3)C[C@@H](OCCCCO)O1`: the inhibition is -3.63%.
With `CCN(CC)C(=O)C(=O)c1cn(CC(=O)Nc2cccc(OC)c2)c2ccccc12`, the inhibition was determined as 10.6%.
Take `COc1ccc(CCN(C(=O)c2cccc(F)c2)C2CC(=O)N(c3ccc(Br)cc3)C2=O)cc1` (stereo not given): the inhibition is -8.56%.
As to `COc1cccc(NC(=O)CSc2nnc3c(n2)[nH]c2ccc(C)cc23)c1`, the inhibition was 49.7%.
For `CNC(=S)N(CCc1ccccc1)C1CC(=O)N(c2ccc(Br)cc2)C1=O` (stereo not given) the value was 39%; for `Cc1ccc(C(=O)NCCc2nc3ccccc3[nH]2)cc1C`, 1.34%.
Under `Clc1ccc(-c2nnc(SCc3nc4ccccc4[nH]3)o2)c(Cl)c1` stands -3.17%.
With `O=C(NCCc1nc2ccccc2[nH]1)c1ccc(Cl)c([N+](=O)[O-])c1`, the inhibition turned out to be 2.97%.
Under `Clc1ccc(OCCSCc2nc3ccccc3[nH]2)cc1` stands -20%.

(Values after PubChem BioAssay AID743061 (The Scripps Research Institute Molecular Screening Center, 2013).)
